Test results taken from ChEMBL document CHEMBL4270578, “Synthesis and cytotoxic studies of novel 5-phenylisatin derivatives and their anti-migration and anti-angiogenic evaluation” (Eur J Med Chem, 2018).
Calls of active or inactive are those of the source. The rule behind the calls is not given here.

Experiments:
[1] = tested on: K562; assay: Induction of morphological changes in human K562 cells assessed as cell blebbing at 30 nM after 24 hrs; assay type: functional, cell-based
In short: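 K562 cells kept in RPMI-1640 with 10% FBS, 2.05 mM glutamine and penicillin/streptomycin at 37 °C, 5% CO2. Exposed to 30 nM drug alongside DMSO-treated controls. Cell morphology examined by microscopy.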

[2] = tested on: K562; assay: Induction of apoptosis in human K562 cells assessed as necrotic cells at 30 nM after 6 hrs by Annexin V-FITC/propidium iodide staining-based flow cytometric analysis (reference value: 0.1%); assay type: functional
[3] = tested on: K562; assay: Induction of apoptosis in human K562 cells assessed as necrotic cells at 30 nM after 12 hrs by Annexin V-FITC/propidium iodide staining-based flow cytometric analysis (reference value: 0.1%); assay type: functional
[4] = tested on: K562; assay: Induction of apoptosis in human K562 cells assessed as early apoptotic cells at 30 nM after 24 hrs by Annexin V-FITC/propidium iodide staining-based flow cytometric analysis (reference value: 1.9%); assay type: functional
[5] = tested on: K562; assay: Induction of apoptosis in human K562 cells assessed as late apoptotic cells at 30 nM after 48 hrs by Annexin V-FITC/propidium iodide staining-based flow cytometric analysis (reference value: 2.2%); assay type: functional
[6] = tested on: K562; assay: Induction of apoptosis in human K562 cells assessed as early apoptotic cells at 300 nM after 6 hrs by Annexin V-FITC/propidium iodide staining-based flow cytometric analysis (reference value: 2.2%); assay type: functional
[7] = tested on: K562; assay: Induction of apoptosis in human K562 cells assessed as necrotic cells at 300 nM after 6 hrs by Annexin V-FITC/propidium iodide staining-based flow cytometric analysis (reference value: 0%); assay type: functional
[8] = tested on: K562; assay: Induction of apoptosis in human K562 cells assessed as necrotic cells at 300 nM after 24 hrs by Annexin V-FITC/propidium iodide staining-based flow cytometric analysis (reference value: 0%); assay type: functional
[9] = tested on: HepG2; assay: Anti-migratory activity against human HepG2 cells at 10 nM after 48 hrs by wound-healing assay relative to control; assay type: functional
In short: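 HepG2 cells seeded at 2 × 10^5 cells/well in DMEM and grown 24 h. Monolayer scratched with a 10 μl pipette tip, then PBS-washed three times. Treated with DMSO or compound (10, 30, 100 nM) at 37 °C, 5% CO2, imaged by microscopy at 0–48 h. Migration distance measured; inhibition ratio calculated against DMSO control.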

[10] = tested on: HepG2; assay: Anti-migratory activity against human HepG2 cells after 24 hrs by DAPI staining-based transwell assay; assay type: functional, cell-based
In short: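 HepG2 cells in serum-free DMEM, 2 × 10^5 cells/well, placed in upper compartment of polycarbonate filter inserts; lower chamber DMEM + 10% FBS. Compound or DMSO added after 30 min; 24 h at 37 °C, 5% CO2. Filters methanol-fixed and DAPI-stained, non-migrated cells swabbed off. Migrated cells on the lower side counted in three random fields.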

[11] = tested on: HUVEC; assay: Antiangiogenic activity against HUVEC assessed as inhibition of tube formation after 12 hrs by microscopic analysis; assay type: functional, cell-based; settings: Homo sapiens
In short: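 Matrigel (13.9 mg/mL) polymerized 30 min at 37 °C. HUVECs (1 × 10^5 cells/well) in Ham's F-12 + 10% FBS plated on the gel; after 40 min, DMSO or compound (10, 30, 100 nM) added. Incubated 12 h at 37 °C, 5% CO2; capillary-like tube formation photographed by microscopy.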

COc1ccc(CN2C(=O)C(=O)c3cc(-c4ccc(OC)cc4)ccc32)cc1
Activity [1]: Active
Activity [2]: 0.1%
Activity [3]: 0%
Activity [4]: 5.7%
Activity [5]: 21.1%
Activity [6]: 2.4%
Activity [7]: 0.2%
Activity [8]: 0.2%
Activity [9]: 11.9%
Activity [10]: Dose-dependent effect
Activity [11]: Dose-dependent effect
